According to ChEMBL document CHEMBL3046615, “Isolation of nematicidal compounds from Tagetes patula L. yellow flowers: structure-activity relationship studies against cyst nematode Heterodera zeae infective stage larvae” (2011):
Activity calls are given as the source filed them. No cut-off for these calls is given here.

Assays:
Heterodera zeae [1] = assay: Nematicidal activity against Heterodera zeae infective stage larvae assessed as nematode mortality at 2% under dark conditions measured 5 to 60 min post dose by stereoscopic microscopy; assay type: functional, organism-based
Procedure, shortened: (§1)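 H. zeae freshly hatched second-stage juveniles, 100 per plate, three replicates, at 28 ± 2 °C under light or in a dark box. Dilutions are % of a stock: 30 mg/mL for extracts/fractions, 1 mg/mL for pure compounds. Methanol-, DMSO- or water-soluble samples were tested in glass cavity blocks. Petroleum ether-soluble samples were air-dried in the block and covered with agar pieces bearing cultured larvae. Mortality was followed over 5–60 min; each value is the mean of three experiments.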

Heterodera zeae [2] = assay: Nematicidal activity against Heterodera zeae infective stage larvae assessed as nematode mortality at 1% under dark conditions measured 5 to 60 min post dose by stereoscopic microscopy; assay type: functional, organism-based; procedure, shortened: as §1
Heterodera zeae [3] = assay: Nematicidal activity against Heterodera zeae infective stage larvae assessed as nematode mortality at 5% under dark conditions measured 5 to 60 min post dose by stereoscopic microscopy; assay type: functional, organism-based; procedure, shortened: as §1
Heterodera zeae [4] = assay: Nematicidal activity against Heterodera zeae infective stage larvae assessed as nematode mortality at 0.125% under dark conditions measured 24 hr post dose by stereoscopic microscopy; assay type: functional
Procedure, shortened: (§2)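 Freshly hatched H. zeae second-stage juveniles, 100 per Petri plate, three replicates. Samples in MeOH, DMSO or water were tested in glass cavity blocks; petroleum ether samples were dried onto the block and larvae transferred on agar pieces. Percentages are dilutions of 30 mg/mL stocks (extracts/fractions) or 1 mg/mL stocks (pure compounds). Incubated at 28 ± 2 °C in light or dark box; mortality averaged over three replicates.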

Heterodera zeae [5] = assay: Nematicidal activity against Heterodera zeae infective stage larvae assessed as nematode mortality at 0.25% under light conditions measured 5 to 60 min post dose by stereoscopic microscopy; assay type: functional, organism-based; procedure, shortened: as §1
Heterodera zeae [6] = assay: Nematicidal activity against Heterodera zeae infective stage larvae assessed as nematode mortality at 1% under dark conditions measured 48 hr post dose by stereoscopic microscopy; assay type: functional; procedure, shortened: as §2
Heterodera zeae [7] = assay: Nematicidal activity against Heterodera zeae infective stage larvae assessed as nematode mortality at 0.125% under light conditions measured 24 hr post dose by stereoscopic microscopy; assay type: functional; procedure, shortened: as §2
Heterodera zeae [8] = assay: Nematicidal activity against Heterodera zeae infective stage larvae assessed as nematode mortality at 0.25% under light conditions measured 24 hr post dose by stereoscopic microscopy; assay type: functional; procedure, shortened: as §2
Heterodera zeae [9] = assay: Nematicidal activity against Heterodera zeae infective stage larvae assessed as nematode mortality at 0.125% under dark conditions measured 48 hr post dose by stereoscopic microscopy; assay type: functional; procedure, shortened: as §2
Heterodera zeae [10] = assay: Nematicidal activity against Heterodera zeae infective stage larvae assessed as nematode mortality at 0.125% under light conditions measured 72 hr post dose by stereoscopic microscopy; assay type: functional; procedure, shortened: as §2
Heterodera zeae [11] = assay: Nematicidal activity against Heterodera zeae infective stage larvae assessed as nematode mortality at 0.5% under light conditions measured 24 hr post dose by stereoscopic microscopy; assay type: functional; procedure, shortened: as §2
Heterodera zeae [12] = assay: Nematicidal activity against Heterodera zeae infective stage larvae assessed as nematode mortality at 0.25% under light conditions measured 48 hr post dose by stereoscopic microscopy; assay type: functional; procedure, shortened: as §2
Heterodera zeae [13] = assay: Nematicidal activity against Heterodera zeae infective stage larvae assessed as nematode mortality at 0.5% under dark conditions measured 5 to 60 min post dose by stereoscopic microscopy; assay type: functional, organism-based; procedure, shortened: as §1
Heterodera zeae [14] = assay: Nematicidal activity against Heterodera zeae infective stage larvae assessed as nematode mortality at 0.5% under light conditions measured 5 to 60 min post dose by stereoscopic microscopy; assay type: functional, organism-based; procedure, shortened: as §1
Heterodera zeae [15] = assay: Nematicidal activity against Heterodera zeae infective stage larvae assessed as nematode mortality at 0.125% under dark conditions measured 5 to 60 min post dose by stereoscopic microscopy; assay type: functional, organism-based; procedure, shortened: as §1
Heterodera zeae [16] = assay: Nematicidal activity against Heterodera zeae infective stage larvae assessed as nematode mortality at 0.5% under dark conditions measured 72 hr post dose by stereoscopic microscopy; assay type: functional; procedure, shortened: as §2
Heterodera zeae [17] = assay: Nematicidal activity against Heterodera zeae infective stage larvae assessed as nematode mortality at 1% under light conditions measured 72 hr post dose by stereoscopic microscopy; assay type: functional; procedure, shortened: as §2
Heterodera zeae [18] = assay: Nematicidal activity against Heterodera zeae infective stage larvae assessed as nematode mortality at 5% under light conditions measured 5 to 60 min post dose by stereoscopic microscopy; assay type: functional, organism-based; procedure, shortened: as §1
Heterodera zeae [19] = assay: Nematicidal activity against Heterodera zeae infective stage larvae assessed as nematode mortality at 1% under light conditions measured 24 hr post dose by stereoscopic microscopy; assay type: functional; procedure, shortened: as §2
Heterodera zeae [20] = assay: Nematicidal activity against Heterodera zeae infective stage larvae assessed as nematode mortality at 0.5% under light conditions measured 48 hr post dose by stereoscopic microscopy; assay type: functional; procedure, shortened: as §2
Heterodera zeae [21] = assay: Nematicidal activity against Heterodera zeae infective stage larvae assessed as nematode mortality at 1% under dark conditions measured 72 hr post dose by stereoscopic microscopy; assay type: functional; procedure, shortened: as §2
Heterodera zeae [22] = assay: Nematicidal activity against Heterodera zeae infective stage larvae assessed as nematode mortality at 1% under dark conditions measured 24 hr post dose by stereoscopic microscopy; assay type: functional; procedure, shortened: as §2
Heterodera zeae [23] = assay: Nematicidal activity against Heterodera zeae infective stage larvae assessed as nematode mortality at 0.25% under light conditions measured 72 hr post dose by stereoscopic microscopy; assay type: functional; procedure, shortened: as §2
Heterodera zeae [24] = assay: Nematicidal activity against Heterodera zeae infective stage larvae assessed as nematode mortality at 0.125% under light conditions measured 5 to 60 min post dose by stereoscopic microscopy; assay type: functional, organism-based; procedure, shortened: as §1
Heterodera zeae [25] = assay: Nematicidal activity against Heterodera zeae infective stage larvae assessed as nematode mortality at 0.5% under dark conditions measured 24 hr post dose by stereoscopic microscopy; assay type: functional; procedure, shortened: as §2
Heterodera zeae [26] = assay: Nematicidal activity against Heterodera zeae infective stage larvae assessed as nematode mortality at 0.5% under dark conditions measured 48 hr post dose by stereoscopic microscopy; assay type: functional; procedure, shortened: as §2
Heterodera zeae [27] = assay: Nematicidal activity against Heterodera zeae infective stage larvae assessed as nematode mortality at 0.125% under dark conditions measured 72 hr post dose by stereoscopic microscopy; assay type: functional; procedure, shortened: as §2
Heterodera zeae [28] = assay: Nematicidal activity against Heterodera zeae infective stage larvae assessed as nematode mortality at 1% under light conditions measured 48 hr post dose by stereoscopic microscopy; assay type: functional; procedure, shortened: as §2
Heterodera zeae [29] = assay: Nematicidal activity against Heterodera zeae infective stage larvae assessed as nematode mortality at 0.5% under light conditions measured 72 hr post dose by stereoscopic microscopy; assay type: functional; procedure, shortened: as §2
Heterodera zeae [30] = assay: Nematicidal activity against Heterodera zeae infective stage larvae assessed as nematode mortality at 0.25% under dark conditions measured 5 to 60 min post dose by stereoscopic microscopy; assay type: functional, organism-based; procedure, shortened: as §1
Heterodera zeae [31] = assay: Nematicidal activity against Heterodera zeae infective stage larvae assessed as nematode mortality at 2% under light conditions measured 5 to 60 min post dose by stereoscopic microscopy; assay type: functional, organism-based; procedure, shortened: as §1
Heterodera zeae [32] = assay: Nematicidal activity against Heterodera zeae infective stage larvae assessed as nematode mortality at 0.25% under dark conditions measured 24 hr post dose by stereoscopic microscopy; assay type: functional; procedure, shortened: as §2
Heterodera zeae [33] = assay: Nematicidal activity against Heterodera zeae infective stage larvae assessed as nematode mortality at 0.25% under dark conditions measured 48 hr post dose by stereoscopic microscopy; assay type: functional; procedure, shortened: as §2
Heterodera zeae [34] = assay: Nematicidal activity against Heterodera zeae infective stage larvae assessed as nematode mortality at 0.125% under light conditions measured 48 hr post dose by stereoscopic microscopy; assay type: functional; procedure, shortened: as §2
Heterodera zeae [35] = assay: Nematicidal activity against Heterodera zeae infective stage larvae assessed as nematode mortality at 0.25% under dark conditions measured 72 hr post dose by stereoscopic microscopy; assay type: functional; procedure, shortened: as §2
Heterodera zeae [36] = assay: Nematicidal activity against Heterodera zeae infective stage larvae assessed as nematode mortality at 1% under light conditions measured 5 to 60 min post dose by stereoscopic microscopy; assay type: functional, organism-based; procedure, shortened: as §1

With `CCCCCCCCCCCCCCCC(=O)O` [PALMITIC ACID] the Activity (Heterodera zeae [1]) was “inactive”, the Activity (Heterodera zeae [2]) was “inactive” and the Activity (Heterodera zeae [3]) was “inactive”. The mortality (Heterodera zeae [4]) was 0%, the Activity (Heterodera zeae [5]) was “inactive” and the mortality (Heterodera zeae [6]) was 80%. It also gave a mortality (Heterodera zeae [7]) of 0%, a mortality (Heterodera zeae [8]) of 0% and a mortality (Heterodera zeae [9]) of 0%. For the same compound, the mortality (Heterodera zeae [10]) was 0%, the mortality (Heterodera zeae [11]) was 0% and the mortality (Heterodera zeae [12]) was 10%. The Activity (Heterodera zeae [13]) was “inactive”, the Activity (Heterodera zeae [14]) was “inactive” and the Activity (Heterodera zeae [15]) was “inactive”. The mortality (Heterodera zeae [16]) was 70%, the mortality (Heterodera zeae [17]) was 80% and the Activity (Heterodera zeae [18]) was “inactive”. For the same compound, the mortality (Heterodera zeae [19]) was 0%, the mortality (Heterodera zeae [20]) was 50% and the mortality (Heterodera zeae [21]) was 80%. The mortality (Heterodera zeae [22]) was 80%, the mortality (Heterodera zeae [23]) was 50% and the Activity (Heterodera zeae [24]) was “inactive”. The mortality (Heterodera zeae [25]) was 0%, the mortality (Heterodera zeae [26]) was 50% and the mortality (Heterodera zeae [27]) was 50%. The mortality (Heterodera zeae [28]) was 70%, the mortality (Heterodera zeae [29]) was 70% and the Activity (Heterodera zeae [30]) was “inactive”. For the same compound, the Activity (Heterodera zeae [31]) was “inactive”, the mortality (Heterodera zeae [32]) was 0% and the mortality (Heterodera zeae [33]) was 20%. The mortality (Heterodera zeae [34]) was 0%, the mortality (Heterodera zeae [35]) was 70% and the Activity (Heterodera zeae [36]) was “inactive”.

In the case of `O=C(O)c1ccc(O)cc1` [PARABEN], the Activity (Heterodera zeae [1]) is reported as “inactive”, the Activity (Heterodera zeae [2]) is reported as “inactive” and the Activity (Heterodera zeae [3]) is reported as “inactive”. For the same compound, the mortality (Heterodera zeae [4]) was 0%, the Activity (Heterodera zeae [5]) was “inactive” and the mortality (Heterodera zeae [6]) was 40%. The mortality (Heterodera zeae [7]) was 0%, the mortality (Heterodera zeae [8]) was 0% and the mortality (Heterodera zeae [9]) was 10%. For the same compound, the mortality (Heterodera zeae [10]) was 50%, the mortality (Heterodera zeae [11]) was 0% and the mortality (Heterodera zeae [12]) was 40%. The Activity (Heterodera zeae [13]) was “inactive”, the Activity (Heterodera zeae [14]) was “inactive” and the Activity (Heterodera zeae [15]) was “inactive”. The mortality (Heterodera zeae [16]) was 50%, the mortality (Heterodera zeae [17]) was 100% and the Activity (Heterodera zeae [18]) was “inactive”. It also gave a mortality (Heterodera zeae [19]) of 0%, a mortality (Heterodera zeae [20]) of 40% and a mortality (Heterodera zeae [21]) of 70%. For the same compound, the mortality (Heterodera zeae [22]) was 0%, the mortality (Heterodera zeae [23]) was 50% and the Activity (Heterodera zeae [24]) was “inactive”. For the same compound, the mortality (Heterodera zeae [25]) was 0%, the mortality (Heterodera zeae [26]) was 40% and the mortality (Heterodera zeae [27]) was 40%. The mortality (Heterodera zeae [28]) was 50%, the mortality (Heterodera zeae [29]) was 50% and the Activity (Heterodera zeae [30]) was “inactive”. The Activity (Heterodera zeae [31]) was “inactive”, the mortality (Heterodera zeae [32]) was 0% and the mortality (Heterodera zeae [33]) was 40%. For the same compound, the mortality (Heterodera zeae [34]) was 40%, the mortality (Heterodera zeae [35]) was 50% and the Activity (Heterodera zeae [36]) was “inactive”.

For `COc1c(O)cc2oc(-c3ccc(O)c(O)c3)c(O)c(=O)c2c1O` [PATULETIN], the Activity (Heterodera zeae [1]) was “inactive”, the Activity (Heterodera zeae [2]) was “inactive” and the Activity (Heterodera zeae [3]) was “inactive”. For the same compound, the mortality (Heterodera zeae [4]) was 0%, the Activity (Heterodera zeae [5]) was “inactive” and the mortality (Heterodera zeae [6]) was 60%. For the same compound, the mortality (Heterodera zeae [7]) was 20%, the mortality (Heterodera zeae [8]) was 20% and the mortality (Heterodera zeae [9]) was 0%. For the same compound, the mortality (Heterodera zeae [10]) was 100%, the mortality (Heterodera zeae [11]) was 20% and the mortality (Heterodera zeae [12]) was 70%. The Activity (Heterodera zeae [13]) was “inactive”, the Activity (Heterodera zeae [14]) was “inactive” and the Activity (Heterodera zeae [15]) was “inactive”. The mortality (Heterodera zeae [16]) was 20%, the mortality (Heterodera zeae [17]) was 100% and the Activity (Heterodera zeae [18]) was “inactive”. The mortality (Heterodera zeae [19]) was 40%, the mortality (Heterodera zeae [20]) was 20% and the mortality (Heterodera zeae [21]) was 60%. The mortality (Heterodera zeae [22]) was 20%, the mortality (Heterodera zeae [23]) was 100% and the Activity (Heterodera zeae [24]) was “inactive”. The mortality (Heterodera zeae [25]) was 0%, the mortality (Heterodera zeae [26]) was 20% and the mortality (Heterodera zeae [27]) was 0%. The mortality (Heterodera zeae [28]) was 40%, the mortality (Heterodera zeae [29]) was 100% and the Activity (Heterodera zeae [30]) was “inactive”. For the same compound, the Activity (Heterodera zeae [31]) was “inactive”, the mortality (Heterodera zeae [32]) was 0% and the mortality (Heterodera zeae [33]) was 10%. For the same compound, the mortality (Heterodera zeae [34]) was 50%, the mortality (Heterodera zeae [35]) was 10% and the Activity (Heterodera zeae [36]) was “inactive”.
